This passage reports Activity, IC50 and inhibition results from ChEMBL document CHEMBL4229321, “Monoterpenoid Indole Alkaloids from Kopsia officinalis and the Immunosuppressive Activity of Rhazinilam” (J Nat Prod, 2017).

Data set [1] deals with T-cell line. Put plainly: Induction of cell cycle arrest in anti-CD3/anti-CD28 antibody-stimulated human T cells assessed as accumulation at S phase at 0.1 uM incubated for 72 hrs by flow cytometry (reference value: 18.1%). In kind it is functional. In general terms: Flow cytometry measures light scatter and fluorescence of single cells or particles in a stream.
Data set [2] deals with T-cell line. Put plainly: Immunosuppressive activity in human T cells assessed as reduction in anti-CD3/anti-CD28 antibody-induced cell proliferation incubated for 72 hrs by CFSE based flow cytometry. In kind it is functional. In short, it runs like this:
(§1)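 Cells (10^6 cells/mL) labelled with 2.5 μM CFSE at 37 °C for 10 min. T cells from healthy donors (95% purity) were activated with plate-bound anti-CD3 (2 μg/mL) plus soluble anti-CD28 (1 μg/mL). Alternatively, PBMCs were mixed with equal numbers of 3000-rad-irradiated allogeneic PBMCs. Cells were cultured with or without drug for 72 h in RPMI 1640 with 10% FBS, and CFSE dilution was read by flow cytometry. Unstimulated cells served as 0% and stimulated untreated cells as 100%. IC50 was calculated from these.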

Data set [3] deals with T-cell line. Put plainly: Effect on anti-CD3/anti-CD28 antibody-induced cell activation in human T cells assessed as effect on CD25 expression at 0.1 uM incubated for 24 hrs by flow cytometry (reference value: 69.1%). Format: functional.
Data set [4] concerns T-cell line. The data set is described as follows: Effect on anti-CD3/anti-CD28 antibody-induced cell activation in human T cells assessed as effect on CD69 expression at 0.1 uM incubated for 24 hrs by flow cytometry (reference value: 41.2%). In kind it is functional.
Data set [5] has as its system T-cell line. The data set is described as follows: Effect on anti-CD3/anti-CD28 antibody-induced cell activation in human T cells assessed as effect on CD25 expression at 1 uM incubated for 24 hrs by flow cytometry (reference value: 69.1%). In kind it is functional.
For data set [6], the system named is T-cell line. The data set is described as follows: Effect on anti-CD3/anti-CD28 antibody-induced cell activation in human T cells assessed as effect on CD25 expression at 0.2 uM incubated for 24 hrs by flow cytometry (reference value: 69.1%). In kind it is functional.
Data set [7] deals with T-cell line. Put plainly: Immunosuppressive activity in human T cells assessed as reduction in alloantigen stimulation-induced cell proliferation incubated for 72 hrs by CFSE based flow cytometry. Format: functional. In short, it runs like this: as §1
The subject of data set [8] is T-cell line. Put plainly: Cytotoxicity in human T cells assessed as reduction in cell viability at 20 to 320 uM incubated for 72 hrs by CCK8 assay. In kind it is cell-based. In short, it runs like this:
(§2)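 Naive human T cells or PBMCs (10^6 cells/mL) exposed to 20, 40, 80, 160 or 320 μM or vehicle for 72 h. Viability read by CCK-8 as OD450, with untreated cells set to 100%. Mean ± SEM, n = 5 per group, three independent experiments.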

The subject of the next data set is PBMC. Put plainly: Cytotoxicity in human PBMC cells assessed as reduction in cell viability at 20 to 320 uM incubated for 72 hrs by CCK8 assay. Format: cell-based. In short, it runs like this:
as §2
A general note: Formazan colour is commonly taken as a measure of viable cells.

Data set [9] concerns T-cell line. The data set is described as follows: Effect on anti-CD3/anti-CD28 antibody-induced cell activation in human T cells assessed as effect on CD25 expression at 0.2 to 5 uM incubated for 24 hrs by flow cytometry. In kind it is functional, cell-based.
For data set [10], the system named is T-cell line. Put plainly: Effect on anti-CD3/anti-CD28 antibody-induced cell activation in human T cells assessed as effect on CD69 expression at 0.2 to 5 uM incubated for 24 hrs by flow cytometry. Format: functional, cell-based.
Data set [11] has as its system T-cell line. Put plainly: Induction of cell cycle arrest in anti-CD3/anti-CD28 antibody-stimulated human T cells assessed as accumulation at G0/G1 phase at 0.2 uM incubated for 72 hrs by flow cytometry (reference value: 66.6%). In kind it is functional.
The subject of data set [12] is T-cell line. The data set is described as follows: Induction of cell cycle arrest in anti-CD3/anti-CD28 antibody-stimulated human T cells assessed as accumulation at S phase at 0.2 uM incubated for 72 hrs by flow cytometry (reference value: 18.1%). In kind it is functional.
Data set [13] concerns T-cell line. Put plainly: Induction of cell cycle arrest in anti-CD3/anti-CD28 antibody-stimulated human T cells assessed as accumulation at G2/M phase at 0.2 uM incubated for 72 hrs by flow cytometry (reference value: 15.3%). In kind it is functional.
The test system of data set [14] is T-cell line. Put plainly: Induction of cell cycle arrest in anti-CD3/anti-CD28 antibody-stimulated human T cells assessed as accumulation at G0/G1 phase at 1 uM incubated for 72 hrs by flow cytometry (reference value: 66.6%). In kind it is functional.
For data set [15], the system named is T-cell line. The data set is described as follows: Induction of cell cycle arrest in anti-CD3/anti-CD28 antibody-stimulated human T cells assessed as accumulation at S phase at 1 uM incubated for 72 hrs by flow cytometry (reference value: 18.1%). Format: functional.
In data set [16] the test system is T-cell line. The data set is described as follows: Induction of cell cycle arrest in anti-CD3/anti-CD28 antibody-stimulated human T cells assessed as accumulation at G2/M phase at 1 uM incubated for 72 hrs by flow cytometry (reference value: 15.3%). Format: functional.
Data set [17] relates to T-cell line. Put plainly: Induction of cell cycle arrest in anti-CD3/anti-CD28 antibody-stimulated human T cells assessed as accumulation at G0/G1 phase at 5 uM incubated for 72 hrs by flow cytometry (reference value: 66.6%). In kind it is functional.
Data set [18] relates to T-cell line. The data set is described as follows: Induction of cell cycle arrest in anti-CD3/anti-CD28 antibody-stimulated human T cells assessed as accumulation at S phase at 5 uM incubated for 72 hrs by flow cytometry (reference value: 18.1%). In kind it is functional.
In data set [19] the test system is T-cell line. The data set is described as follows: Induction of cell cycle arrest in anti-CD3/anti-CD28 antibody-stimulated human T cells assessed as accumulation at G2/M phase at 5 uM incubated for 72 hrs by flow cytometry (reference value: 15.3%). Format: functional.
Data set [20] deals with T-cell line. Put plainly: Inhibition of IL6 production in anti-CD3/anti-CD28 antibody-stimulated human T cells at 0.2 to 5 uM incubated for 48 hrs by ELISA. In kind it is functional, cell-based. In short, it runs like this: (§3)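 Human T cells (10^6 cells/mL) treated with 0.2, 1 or 5 μM drug, LY-294002 (50 μM) or vehicle and activated with anti-CD3 (2 μg/mL) plus soluble anti-CD28 (1 μg/mL) for 48 h. Supernatant IL-6 and IL-17 were quantified by ELISA against recombinant cytokine standard curves. Mean ± SEM, n = 5 per group, three independent experiments.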
Background: In an ELISA, binding on a coated surface is turned into a signal by an enzyme label.

For data set [21], the system named is T-cell line. Put plainly: Inhibition of IL17 production in anti-CD3/anti-CD28 antibody-stimulated human T cells at 0.2 to 5 uM incubated for 48 hrs by ELISA. In kind it is functional, cell-based. In short, it runs like this: as §3
Data set [22] has as its system T-cell line. Put plainly: Effect on anti-CD3/anti-CD28 antibody-induced cell activation in human T cells assessed as effect on CD25 expression at 5 uM incubated for 24 hrs by flow cytometry (reference value: 69.1%). In kind it is functional.
Data set [23] relates to T-cell line. Put plainly: Effect on anti-CD3/anti-CD28 antibody-induced cell activation in human T cells assessed as effect on CD69 expression at 0.2 uM incubated for 24 hrs by flow cytometry (reference value: 41.2%). Format: functional.
Data set [24] has as its system T-cell line. The data set is described as follows: Effect on anti-CD3/anti-CD28 antibody-induced cell activation in human T cells assessed as effect on CD69 expression at 1 uM incubated for 24 hrs by flow cytometry (reference value: 41.2%). In kind it is functional.
In data set [25] the test system is T-cell line. Put plainly: Effect on anti-CD3/anti-CD28 antibody-induced cell activation in human T cells assessed as effect on CD69 expression at 5 uM incubated for 24 hrs by flow cytometry (reference value: 41.2%). Format: functional.

Usually IC50 stands for the midpoint of a concentration-inhibition curve.

The source made the active and inactive calls. No cut-off for these calls is given here.

On to `CC(=O)O[C@H]1C(=O)[C@@]2(C)[C@H]([C@H](OC(=O)c3ccccc3)[C@]3(O)C[C@H](OC(=O)[C@H](O)[C@@H](NC(=O)c4ccccc4)c4ccccc4)C(C)=C1C3(C)C)[C@]1(OC(C)=O)CO[C@@H]1C[C@@H]2O` [PACLITAXEL], for which the Activity in the data set with T-cell line [1] came to 16.9%.
`C[N+]12CCC[C@]34CC[C@@]5(Nc6ccccc6[C@]5(CC1)[C@H]32)[C@H](C(=O)[O-])C4` (some centres undefined): the IC50 in the data set with T-cell line [2] came out at 21.6 µM.
Same read-out and setting: for `COC(=O)N1c2c(OC)cccc2[C@@]23[C@H]4CN5CCC[C@@](CC[C@]12C(=O)O)(CC4=O)[C@H]53` the value was 27.8 µM; for `O=C1[C@H]2CN3CCC[C@]45CC[C@@]6(Nc7ccccc7[C@@]26[C@@H]34)[C@@]1(O)C5`, 25.4 µM.
Take `C=CC[C@@H]1/C=C(\C)C[C@H](C)C[C@H](OC)[C@H]2O[C@@](O)(C(=O)C(=O)N3CCCC[C@H]3C(=O)O[C@H](/C(C)=C/[C@@H]3CC[C@@H](O)[C@H](OC)C3)[C@H](C)[C@@H](O)CC1=O)[C@H](C)C[C@@H]2OC` [TACROLIMUS ANHYDROUS]: the Activity with T-cell line [3] came to 6.8%; in the data set on T-cell line [4], 13.1%.
Take `CC[C@]12CCCn3ccc(c31)-c1ccccc1NC(=O)CC2` [RHAZINILAM]: the Activity in the data set with T-cell line [5] is reported as 70.3%; with T-cell line [6], 68.8%; in the data set with T-cell line [8] it was “Non-Toxic”; with PBMC, “Non-Toxic”; in the data set with T-cell line [11], 66.5%; in the data set on T-cell line [12] it was 16.8%. Further, the Activity with T-cell line [13] was 16.7%; with T-cell line [14] it was 57.4%; in the data set with T-cell line [15], 19.7%; in the data set on T-cell line [16] it was 22.9%; with T-cell line [17] it was 42.1%; in the data set with T-cell line [18], 17.6%. The Activity in the data set on T-cell line [19] was 40.3%; in the data set with T-cell line [22], 69.3%; in the data set with T-cell line [23] it was 41.1%; in the data set with T-cell line [24], 42.4%; with T-cell line [25], 41.6%. The IC50 was 1 µM with T-cell line [2] and 1.1 µM in the data set on T-cell line [7]. The outcome in the data set with T-cell line [9] and with T-cell line [10] was inactive. Further, the inhibition entry in the data set on T-cell line [20] and with T-cell line [21] was “Active” throughout.
